Experimental data from ChEMBL document CHEMBL4699443, “Position of lipidation influences anticancer activity of Smac analogs” (Bioorg Med Chem Lett, 2019).
Active and inactive are the calls of the source. The calls are words filed in the database; no cut-off is given here. Non-standard residues stand in square brackets, D forms with d. Residues, ends and D or L forms follow the SMILES beside them. *: point of attachment. Phe(3,5-F2) = N[C@@H](Cc1cc(F)cc(F)c1)C(=O)O; X1 = CCCCCCCCCCCCCCCCCCSCCN*; X3 = CCCCCCCCCCCCCCCCCC*; Ac4c = NC1(C(=O)O)CCC1

What was measured:
[1] = tested on: Jurkat; test: Antiproliferative activity against human Jurkat cells assessed as growth inhibition after 48 hrs by PrestoBlue dye based fluorescence assay; type: functional, cell-based
[2] = tested on: KOPN-8; test: Antiproliferative activity against human KOPN-8 cells assessed as growth inhibition after 48 hrs by PrestoBlue dye based fluorescence assay; type: functional, cell-based; conditions: KOPN-8, 48 h
[3] = tested on: MOLT-4; test: Antiproliferative activity against human MOLT-4 cells assessed as growth inhibition after 48 hrs by PrestoBlue dye based fluorescence assay; type: functional, cell-based; conditions: MOLT-4, 48 h
[4] = tested on: MV4-11; test: Antiproliferative activity against human MV4-11 cells assessed as growth inhibition after 48 hrs by PrestoBlue dye based fluorescence assay; type: functional, cell-based; conditions: MV4-11, 48 h
[5] = tested on: NALM-6; test: Antiproliferative activity against human NALM6 cells assessed as growth inhibition after 48 hrs by PrestoBlue dye based fluorescence assay; type: functional, cell-based; conditions: NALM-6, 48 h
[6] = Antiproliferative activity against human CEMTL cells assessed as growth inhibition after 48 hrs by PrestoBlue dye based fluorescence assay; type: functional, cell-based; conditions: CEM-TL
[7] = tested on: THP-1; test: Antiproliferative activity against human THP1 cells assessed as growth inhibition after 48 hrs by PrestoBlue dye based fluorescence assay; type: functional, cell-based; conditions: THP-1, 48 h
[8] = tested on: TF-1; test: Antiproliferative activity against human TF1 cells assessed as growth inhibition after 48 hrs by PrestoBlue dye based fluorescence assay; type: functional, cell-based; conditions: TF-1, 48 h
[9] = tested on: KOPN-8; test: Induction of apoptosis in human KOPN8 cells assessed as viable cells at 10 uM after 24 hrs by AnnexinV/PI-staining based flow cytometry; type: functional; conditions: read-out: Activity
Summary of the method: (§1)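 KOPN-8 cells treated with 1 or 10 μM compound, alone or as an equimolar two-compound mixture. Cultured for a time course, then stained with annexin V and propidium iodide. Read by flow cytometry; populations gated by annexin V/PI staining, including annexin V+/PI+ double positives.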

[10] = tested on: KOPN-8; test: Induction of apoptosis in human KOPN8 cells assessed as early apoptotic cells at 10 uM after 24 hrs by AnnexinV/PI-staining based flow cytometry; type: functional; summary of the method: as §1
[11] = tested on: KOPN-8; test: Induction of apoptosis in human KOPN8 cells assessed as late apoptotic cells at 10 uM after 24 hrs by AnnexinV/PI-staining based flow cytometry; type: functional; summary of the method: as §1
[12] = tested on: KOPN-8; test: Induction of apoptosis in human KOPN8 cells assessed as necrotic cells at 10 uM after 24 hrs by AnnexinV/PI-staining based flow cytometry; type: functional; summary of the method: as §1
[13] = tested on: KOPN-8; test: Induction of apoptosis in human KOPN8 cells assessed as viable cells at 10 uM after 48 hrs by AnnexinV/PI-staining based flow cytometry; type: functional; conditions: read-out: Activity; summary of the method: as §1
[14] = tested on: KOPN-8; test: Induction of apoptosis in human KOPN8 cells assessed as early apoptotic cells at 10 uM after 48 hrs by AnnexinV/PI-staining based flow cytometry; type: functional; summary of the method: as §1
[15] = tested on: KOPN-8; test: Induction of apoptosis in human KOPN8 cells assessed as late apoptotic cells at 10 uM after 48 hrs by AnnexinV/PI-staining based flow cytometry; type: functional; summary of the method: as §1
[16] = tested on: KOPN-8; test: Induction of apoptosis in human KOPN8 cells assessed as necrotic cells at 10 uM after 48 hrs by AnnexinV/PI-staining based flow cytometry; type: functional; summary of the method: as §1
[17] = tested on: KOPN-8; test: Induction of apoptosis in human KOPN8 cells assessed as viable cells at 10 uM after 72 hrs by AnnexinV/PI-staining based flow cytometry; type: functional; conditions: read-out: Activity; summary of the method: as §1
[18] = tested on: KOPN-8; test: Induction of apoptosis in human KOPN8 cells assessed as early apoptotic cells at 10 uM after 72 hrs by AnnexinV/PI-staining based flow cytometry; type: functional; summary of the method: as §1
[19] = tested on: KOPN-8; test: Induction of apoptosis in human KOPN8 cells assessed as late apoptotic cells at 10 uM after 72 hrs by AnnexinV/PI-staining based flow cytometry; type: functional; summary of the method: as §1
[20] = tested on: KOPN-8; test: Induction of apoptosis in human KOPN8 cells assessed as necrotic cells at 10 uM after 72 hrs by AnnexinV/PI-staining based flow cytometry; type: functional; summary of the method: as §1
[21] = tested on: KOPN-8; test: Induction of apoptosis in human KOPN8 cells assessed as viable cells at 10 uM after 168 hrs by AnnexinV/PI-staining based flow cytometry; type: functional; conditions: read-out: Activity; summary of the method: as §1
[22] = tested on: KOPN-8; test: Induction of apoptosis in human KOPN8 cells assessed as early apoptotic cells at 10 uM after 168 hrs by AnnexinV/PI-staining based flow cytometry; type: functional; summary of the method: as §1
[23] = tested on: KOPN-8; test: Induction of apoptosis in human KOPN8 cells assessed as late apoptotic cells at 10 uM after 168 hrs by AnnexinV/PI-staining based flow cytometry; type: functional; summary of the method: as §1
[24] = tested on: KOPN-8; test: Induction of apoptosis in human KOPN8 cells assessed as necrotic cells at 10 uM after 168 hrs by AnnexinV/PI-staining based flow cytometry; type: functional; summary of the method: as §1
[25] = tested on: KOPN-8; test: Induction of apoptosis in human KOPN8 cells assessed as increase in caspase 3/7 activity at 0.1 to 50 uM after 24 hrs by Caspase-glo reagent based microplate reader analysis relative to control; type: functional; conditions: dose microM 0.1-50
Summary of the method: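 MDA-MB-231 or KOPN-8 cells treated at concentrations across 0–50 μM in dose response. Enzymatic activity of caspase-3/7 and caspase-9 measured and expressed as fold increase.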

[26] = tested on: KOPN-8; test: Induction of apoptosis in human KOPN8 cells assessed as increase in caspase 9 activity at 0.1 to 50 uM after 24 hrs by Caspase-glo reagent based microplate reader analysis relative to control; type: functional; conditions: dose microM 0.1-50, time […]

For `CCCCCCCCCCCCCCCCCCSCCNC(=O)[C@@H]1CCCN1C(=O)[C@H](CCCNC(=N)N)NC(=O)C1(NC(=O)[C@@H]2CCCN2C(=O)[C@H](Cc2cc(F)cc(F)c2)NC(=O)[C@@H](N)CSCCCCCCCCCCCCCCCCCC)CCC1` (H-C(X3)[Phe(3,5-F2)]P[Ac4c]RP-X1), the EC50 [1] was 21.7 µM, the EC50 [2] was 1 µM and the EC50 [3] was 6.5 µM. For the same compound, the EC50 [4] was 9.2 µM, the EC50 [5] was 5.6 µM and the EC50 [6] was 5.9 µM. The EC50 [7] was 9.5 µM, the EC50 [8] was 4.2 µM and the viability at 10 µM [9] was 87.7%. For the same compound, the Activity [10] was 1.09%, the Activity [11] was 9.22% and the Activity [12] was 2.04%. It also gave a viability at 10 µM [13] of 87.1%, an Activity [14] of 1.19% and an Activity [15] of 9.59%. For the same compound, the Activity [16] was 2.15%, the viability at 10 µM [17] was 91.6% and the Activity [18] was 0.58%. The Activity [19] was 6.63%, the Activity [20] was 1.23% and the viability at 10 µM [21] was 68.2%. It also gave an Activity [22] of 3.81%, an Activity [23] of 26.4% and an Activity [24] of 1.59%. The “fold change (FC)” value [25] was 3.6 and the Activity [26] was “inactive”.
